Laboratory results published in publication PMC3517974 (ChemMedChem, 2009).

How the values were obtained:
[1] = In vitro stability in rat liver S9 fraction with NADPH-regenerating system; type: in vitro ADME; settings: for log kS9: hydrolysis constant in rat liver S9 fraction
Method in brief: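 S9 came from male Wistar rat liver (250–300 g), perfused with ice-cold 0.15 M KCl, homogenized 20% w/v in 0.01 M PBS pH 7.4, and spun at 9,000g. It was preincubated 5 min at 37 °C with NADPH-regenerating system (2 mM NADP+, 10 mM G6P, 0.4 U/mL G6PDH, 5 mM MgCl2), 2 mg/mL protein. Test compound was added at 1 µM (1% DMSO). Aliquots were acetonitrile-quenched and analyzed by RP-HPLC; t1/2 from pseudo-first-order constants, mean±SD of three.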

[2] = type: in vitro ADME, rat; settings: for log kplasma: hydrolysis constant in rat plasma

SMILES	log kS9 [1]	log kplasma [2]	t1/2,inhib in rat plasma ([2]; coincubation with esterase inhibitor paraoxon 1 mM)	half-life at 1 μM ([1]; male, Wistar, rat, liver S9 fraction, pH 7.4, half-life in rat liver S9 fraction, in vitro oxidative metabolism)	stability in rat liver S9 relative to regio isomer 1 [1]
O=C(NC1CCCCC1)Oc1ccc2ccccc2c1 [Compound 13, Cyclohexylcarbamic acid naphthalen-2-yl ester]	−0.86	−1.57	–	–	–
O=C(NC1CCCCC1)Oc1cccc(-c2ccccc2)c1 [Compound 1]	−0.94	−1.79	143 min	–	–
CCCCNC(=O)Oc1ccc(OCc2ccccc2)cc1 [Compound 8, n-Butylcarbamic acid 4-benzyloxyphenyl ester]	−1.00	−2.68	–	–	–
NC(=O)c1cccc(-c2cccc(OC(=O)NC3CCCCC3)c2)c1 [Compound 9, cyclohexylcarbamic acid 3′-carbamoylbiphenyl-3-yl ester]	−1.93	−1.68	–	~60 min	–
O=C(NC1CCCCC1)Oc1ccc(-c2ccccc2)cc1 [Compound 12, Cyclohexylcarbamic acid biphenyl-4-yl ester]	−1.44	−1.50	–	–	3 fold
